Screening data as filed in PubChem BioAssay.
Compounds with a hit are over-represented: about 5.7% of the library has one in this group of screens.
Calb FLC: C. albicans growth modulation with fluconazole | C. albicans CaCi-2 (fluconazole-resistant clinical isolate) + fluconazole, Alamar Blue growth, 48 h | growth inhibition, % (test concentration not listed) | hit rate 0.57% among 300,000 | AID 1979;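 active = growth inhibition above about 58% in most replicates, limit read from the data, passing the limit was not always enough; inconclusive = exactly half the replicates above a set limit; inactive = most replicates below a set limit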;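 also: all wells also contain fluconazole at 8 µg/ml as a sub-toxic cotreatment; 0% = median of DMSO wells and 100% = median of geldanamycin control wells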
T cruzi inh: blocks replication of Trypanosoma cruzi | T. cruzi beta-gal in NIH3T3, luminescence, 90 h | inhibition, % (test concentration not listed) | hit rate 1.4% among 300,000 | AID 1885;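 active = mean inhibition across valid replicates above about 55%, limit read from the data; inconclusive = mean below that limit but half or more replicates reach it; inactive = mean below it, under half of replicates reach it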;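 also: signal also drops with host cell toxicity which is not excluded here; 0% = plate median of DMSO wells and 100% = zero luminescence signal; higher percent means less beta-gal luminescence so fewer parasites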
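compound dosing = single 50 nL compound addition per well in DMSO | material = NIH/3T3 host cells with β-galactosidase reporter T. cruzi | input = 5,000 host fibroblasts per well | timing = ≥90 h infection period, 3 h prior cell attachment | read-out basis = percent inhibition of parasite-derived β-gal signal | detection = GalScreen β-gal luminescence, detergent lysis, 60 min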
CSC inhib: blocks cancer stem cells; inhibition, % at 7.5 µM; hit rate 1.1% among 300,000; cancer stem cell-like cells viability, luminescence; in the data active = inhibition above about 75%; inconclusive = no clear call, values can overlap the other calls; tested in HMLE shEcad cells
Beta apoptosis: beta cell apoptosis inhibition; INS-1E cytokine-induced death, ATP luminescence, 48 h; percent of positive-control rescue, neutral wells zero; protection from apoptosis, % (no concentration beside the values); hit rate 0.8% among 300,000; AID 435005;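 active = Every replicate reaches about 75%, or at least half do and their mean reaches it too, limit read from the data; inconclusive = At least half of replicates reach the limit but their mean does not; inactive = Under half of replicates reach the limit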;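 also: 0% = cytokine-treated negative control wells and 100% = positive control rescue; higher means more ATP so stronger rescue from cytokine killing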
SKKanGAS inh: SKKanGAS growth inhibition; S. pyogenes SKKanGAS, kanamycin growth, BacTiter-Glo, 6 h; inhibition, % at 7.5 µM; hit rate 1.3% among 300,000;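 active = mean replicate score, as percent of positive control median, at least 50; inconclusive = mean below 50 but one replicate at or above 50; inactive = mean and every replicate below 50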;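 also: strain carries kanamycin resistance gene driven by streptokinase promoter and grows in 40 µg/ml kanamycin; loss of luminescence reflects streptokinase promoter inhibition or plain growth inhibition; 0% = median of DMSO wells and 100% = positive control at its reference dose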
Mdm2 MdmX PPI: inhibitors of human Mdm2/MdmX interaction; SaOS-2 split-luciferase Mdm2/MdmX complementation, luminescence; inhibition, % at 8 µM; hit rate 3% among 330,000; AID 485346;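 active = inhibition of at least 50% at 8 µM in the primary screen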
Target sequence (O15151 whole entry, looked up): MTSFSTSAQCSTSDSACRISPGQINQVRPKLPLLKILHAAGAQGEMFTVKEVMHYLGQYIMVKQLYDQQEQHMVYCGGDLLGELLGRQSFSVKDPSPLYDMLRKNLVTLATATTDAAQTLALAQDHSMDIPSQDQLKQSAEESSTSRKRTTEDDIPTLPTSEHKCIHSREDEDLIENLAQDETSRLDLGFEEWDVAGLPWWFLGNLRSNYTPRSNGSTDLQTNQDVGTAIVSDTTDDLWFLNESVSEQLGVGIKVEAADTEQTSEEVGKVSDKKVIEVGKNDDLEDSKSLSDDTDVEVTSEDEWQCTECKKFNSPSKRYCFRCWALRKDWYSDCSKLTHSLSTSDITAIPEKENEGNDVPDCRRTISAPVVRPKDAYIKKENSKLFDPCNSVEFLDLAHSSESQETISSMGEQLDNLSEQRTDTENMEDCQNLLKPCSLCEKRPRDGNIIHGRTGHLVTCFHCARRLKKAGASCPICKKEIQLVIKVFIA
Target sequence (Q00987 whole entry, looked up): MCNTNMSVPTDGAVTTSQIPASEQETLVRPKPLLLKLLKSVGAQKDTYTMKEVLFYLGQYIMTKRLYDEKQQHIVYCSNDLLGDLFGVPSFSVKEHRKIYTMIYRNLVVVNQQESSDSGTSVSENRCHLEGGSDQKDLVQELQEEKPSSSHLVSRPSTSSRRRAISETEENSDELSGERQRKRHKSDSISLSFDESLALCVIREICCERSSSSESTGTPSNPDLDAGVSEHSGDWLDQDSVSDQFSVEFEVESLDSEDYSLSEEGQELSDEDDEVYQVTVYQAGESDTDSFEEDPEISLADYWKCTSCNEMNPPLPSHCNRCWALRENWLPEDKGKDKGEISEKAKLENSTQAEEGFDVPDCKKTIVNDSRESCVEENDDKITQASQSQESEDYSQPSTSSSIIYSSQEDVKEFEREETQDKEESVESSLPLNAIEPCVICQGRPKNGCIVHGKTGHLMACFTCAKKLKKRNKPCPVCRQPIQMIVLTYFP
The depositor's hits bear a star; ? = inconclusive; · = not tested or not shown.

SMILES	Calb FLC	T cruzi inh	CSC inhib	Beta apoptosis	SKKanGAS inh	Mdm2 MdmX PPI
CC(C)C(=O)N[C@@H]1c2ccccc2CC[C@@H]1O	·	·	·	·	·	-5.4
Cc1cc(OCCCn2ccnc2)cc(C)c1Cl	-19.4	59.5*	8.6	-7.7	1.6	-18.0
Cc1cc(-c2ccccc2)n(-c2cc(N/N=C/c3ccccc3O)ncn2)n1	·	·	105.1*	77.3*	·	·
Cc1c(Cl)cccc1Nc1nc(NCCO)c2ccccc2n1	-2.5	56.5*	23.1	16.8	-0.7	30.3
CC(C)CN(C(=O)c1ccc(N2CCCC2=O)cc1)c1c(N)n(Cc2ccccc2)c(=O)[nH]c1=O	·	·	0.3	-5.8	·	-10.6
O=C(COc1ccc(Cl)cc1)NC1CCSC1=O (stereo not given)	101.9*	0.2	-18.0	-1.7	5.7	10.4
COc1cc(NC(=O)c2cc(C)on2)cc(C(=O)Nc2cccc(C(F)(F)F)c2)c1	44.8	16.9	87.7*	38.4	10.2	34.1
O=C(O)COCC(=O)N1CCc2c([nH]c3ccccc23)C1C(F)(F)F (stereo not given)	-4.5	-7.3	-1.5	-7.1	0.3	7.5
O=S(=O)(NCCN1CCOCC1)c1ccc(F)c(Cl)c1	-1.8	8.9	-10.1	-0.1	-1.5	1.9
O=C(Cn1cncn1)c1ccc(Cl)cc1	-8.4	-16.3	-9.2	-10.3	-1.2	10.9
Cc1ccc(NC(=O)c2cccc(S(=O)(=O)N(C)C3CCCCC3)c2)nc1	-11.2	14.4	-2.8	·	-8.2	18.7
CCN1C(=O)c2ccc(C(=O)Nc3ccc4c(c3)OCO4)cc2C1=O	-6.1	-2.0	-3.2	-8.8	-1.9	-7.4
Cc1sc2ncnc(NCC(O)c3ccccc3)c2c1C (stereo not given)	-9.9	8.9	-17.3	87.5*	11.1	-9.9
CCCCC(CC)C(=O)Nc1ncc([N+](=O)[O-])s1 (stereo not given)	-6.9	80.5*	24.2	22.3	-8.2	37.6
Cc1ccc(Nc2nc3ccccc3nc2-n2nc(C)cc2C)cc1	-3.8	2.9	40.8	1.3	6.7	14.6
COc1cccc(CN2C(=O)C(C)N(C(=O)c3ccccc3)c3ccccc32)c1 (stereo not given)	-1.3	8.1	2.7	8.6	6.9	13.9
Cc1ccc(S(=O)(=O)N2CCC(C(=O)Nc3ccc(C(C)C)cc3)CC2)cc1	·	·	75.4*	10.0	·	14.3
O=C(Nc1ncc(Cc2ccccc2Cl)s1)c1ccc(-c2cccc([N+](=O)[O-])c2)o1	2.9	59.5*	44.6	11.9	14.3	25.9
S=C(Nc1ccc(Cl)cc1)c1nc2ccccc2[nH]1	95.8*	47.0	45.9	42.7	76.4*	-43.3
CCCc1ccc(OCC(=O)Nc2cc(S(=O)(=O)CC)ccc2O)cc1	90.1*	-4.4	-6.1	-13.7	2.3	12.8
COC(=O)c1ccc2[nH]c(C3(O)CCCCC3)c(C)c2c1	·	·	11.9	-3.4	·	-68.6
COc1ccccc1N1CCN(C(=O)c2c(C)cc(=O)oc2C)CC1	·	-6.2	-2.1	-1.4	-4.8	11.2
COCCOc1cc(NC(=O)c2sccc2Oc2ccc([N+](=O)[O-])cc2F)c(Cl)cc1Cl	-9.2	36.6	25.6	·	9.7	38.0
Cc1ccc(S(=O)(=O)N(C)c2ccc(OCc3cccc(C)c3)cc2)cc1	-15.4	8.7	77.3*	-2.4	-7.6	34.4
O=C(O)/C=C/C(=O)c1c(-c2ccccc2)[nH]c2ccccc12	-20.3	-28.1	-13.3	-6.6	-9.1	23.0
SMILES	Calb FLC	T cruzi inh	CSC inhib	Beta apoptosis	SKKanGAS inh	Mdm2 MdmX PPI
COCCn1c(C)cc(C(=O)COC(=O)/C=C/c2c(C)nn(C3CCS(=O)(=O)C3)c2Cl)c1C (stereo not given)	-3.2	-2.8	-7.7	·	-0.2	15.3
CC(C)c1ccc(Nc2ccc(C(=O)O)cc2[N+](=O)[O-])cc1	-2.6	-6.2	-5.9	-4.6	13.0	12.8
O=[N+]([O-])c1cc(Cl)ccc1NCCNc1ncc(C(F)(F)F)cc1Cl	0.5	30.9	2.6	8.9	3.1	-0.6
O=C(CNC(=O)c1ccccc1)N/N=C/c1ccc([N+](=O)[O-])o1	-3.0	59.0*	-8.0	19.0	19.8	21.5
O=C(Nc1ccccn1)c1cc2ccccc2cc1O	2.3	9.8	6.5	5.7	13.7	-101.3
COc1cccc(CN(C)C(=O)c2cc(COc3ccc4ncccc4c3)on2)c1	-7.9	27.4	8.1	76.5*	11.7	7.2
Cc1ccc(N(CC(=O)Nc2cc(C)cc(C)c2)S(=O)(=O)c2c(C)noc2C)cc1	15.4	25.7	10.4	102.0*	7.1	32.3
CC(=O)Nc1cccc(NC(=O)COc2ccc3c(c2)OCO3)c1	0.8	-5.5	-3.2	1.0	-1.5	18.1
O=C1CC(NS(=O)(=O)c2cc(F)ccc2F)CN1c1ccc2c(c1)OCCO2 (stereo not given)	-0.6	-5.3	·	-2.0	19.7	-17.7
Cc1ccc(-c2nnn(CC(=O)O)n2)cc1	2.1	-4.8	·	5.4	0.5	3.8
CC1(C)CC(Nc2ccc(Nc3ccccc3)cc2)CC(C)(C)N1	-0.3	64.7*	7.0	24.6	-0.4	·
CN1CCC(N(C)C(=O)c2sc3cc(F)ccc3c2Cl)CC1	-21.4	78.0*	33.2	1.3	-3.7	20.7
COc1ccccc1CCNC(=O)C(=O)NCC1OCCN1S(=O)(=O)c1ccc(OC)c(OC)c1 (stereo not given)	7.0	-0.8	5.2	-9.6	-4.1	21.9
CCOC(=O)c1cc(-c2ccc(OC(F)F)cc2)nc2c1c(=O)[nH]c(=O)n2C	7.3	-7.6	18.0	2.0	99.7*	6.9
Cc1nc(SCC(=O)NC(=O)NCCC(C)C)c2c(-c3cccs3)csc2n1	-4.9	27.8	17.7	5.6	32.7	22.1
CC(=O)c1ccc(N2CCN(S(=O)(=O)c3ccc4c(c3)CC(C)N4C(C)=O)CC2)cc1 (stereo not given)	-18.7	-3.0	3.8	91.3*	-0.9	15.3
CC1=CC(=C(C#N)c2nc3ccccc3s2)C=C(C)N1Cc1ccco1	10.1	64.4*	26.6	13.7	21.8	26.3
Fc1ccccc1CNc1cc(Cl)cc(Cl)c1	-4.1	-5.3	7.0	2.4	72.7*	10.3
CC(=O)CSc1ncnc2sc3c(c12)CCC3	14.4	-5.7	-4.7	-6.2	2.2	-15.8
Cc1ccc(S(=O)(=O)C(C#N)c2nc3ccccc3nc2N2CCN(C)CC2)cc1C (stereo not given)	82.9*	4.2	-3.4	-9.8	5.5	-7.5
CCn1c(=O)cc(SCC(=O)N2CCOCC2)c2ccccc21	45.1	7.5	0.0	-5.7	-0.3	39.1
CC(=O)c1cccc(CN2CCCC(CCC(=O)NCc3ccc(F)c(F)c3)C2)c1 (stereo not given)	-11.6	75.7*	-3.6	-0.1	-7.0	5.2
Cc1ccc(-c2csc(NC(=O)c3c(C)noc3C)n2)cc1C	·	·	15.2	5.7	·	1.8
